Consider nine molecules from ChEMBL document CHEMBL1129967, “3'-Chloro-3 alpha-(diphenylmethoxy)tropane but not 4'-chloro-3 alpha-(diphenylmethoxy)tropane produces a cocaine-like behavioral profile” (J Med Chem, 1997).

The structures appear in SMILES notation.

Assay [1] concerns the target T1, Sodium-dependent dopamine transporter (Rattus norvegicus, UniProt P23977). Kind of assay: [3H]-Dopamine uptake inhibition in rat caudate putamen. Format: functional, tissue-based. In a few lines:
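Rat caudate putamen chopped into 225 μm slices, in oxygenated Krebs-HEPES at 37 °C. Filtered, tracer extracted with methanol/HCl and counted; filter blank subtracted. IC50 from the linear portion of the concentration–response curve by linear regression.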

The target in assay [2] is T1, Sodium-dependent dopamine transporter. The experiment in a line: Displacement of [3H]WIN-35428 binding to the dopamine transporter (DAT) in Rat Caudate Putamen. Background: Displacement assays read how much labelled ligand stays bound in the presence of the test substance.
In assay [3] the target is T2, Muscarinic acetylcholine receptor M1 (Rattus norvegicus, UniProt P08482).
T2 sequence (P08482 whole entry): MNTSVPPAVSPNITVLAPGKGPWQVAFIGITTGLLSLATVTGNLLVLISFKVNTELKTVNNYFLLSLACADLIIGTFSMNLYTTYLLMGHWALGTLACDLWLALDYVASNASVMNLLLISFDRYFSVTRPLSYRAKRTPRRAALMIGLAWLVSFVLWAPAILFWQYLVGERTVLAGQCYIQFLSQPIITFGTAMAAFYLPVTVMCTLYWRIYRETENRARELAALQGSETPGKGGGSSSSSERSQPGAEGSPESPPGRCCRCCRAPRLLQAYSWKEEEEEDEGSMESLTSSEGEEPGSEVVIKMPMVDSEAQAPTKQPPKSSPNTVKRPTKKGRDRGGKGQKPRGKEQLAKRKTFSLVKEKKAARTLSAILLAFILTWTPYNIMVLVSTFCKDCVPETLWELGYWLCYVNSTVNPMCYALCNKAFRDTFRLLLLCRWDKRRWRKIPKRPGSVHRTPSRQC
The experiment in a line: Displacement of [3H]pirenzepine binding at Muscarinic acetylcholine receptor M1 in rat brain P2 membranes. Format: cell membranes, Membrane. In a few lines:
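Rat brain P2 membranes (0.3 mg protein) in 50 mM Tris-HCl pH 7.4 with 5 mM MgCl2 and 5 nM [3H]pirenzepine. Nine competitor concentrations (0.03–300 nM), 60 min at 37 °C, filtered. Nonspecific binding defined with 10 μM QNB.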

In assay [4] the target is Sodium-dependent serotonin transporter (Rattus norvegicus) (UniProt P31652). The experiment in a line: Percent inhibition at 10 uM for displacement of [3H]- citalopram binding at the serotonin transporter (5HTT). In a few lines:
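Run by a contract screening service under a published method: [3H]citalopram at 0.7 nM final concentration.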

For assay [5], the target named is Norepinephrine transporter (Rattus norvegicus) (UniProt Q9WTR4). Kind of assay: Percent inhibition at 10 uM for displacement of [3H]- desmethylimipramine binding at the norepinephrine transporter (NET) in rat cortex. In a few lines: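 Run by a contract screening service under a published method: [3H]desmethylimipramine at 3.0 nM final concentration.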
Chain of Norepinephrine transporter (Rattus norvegicus) (Q9WTR4 as listed by the source): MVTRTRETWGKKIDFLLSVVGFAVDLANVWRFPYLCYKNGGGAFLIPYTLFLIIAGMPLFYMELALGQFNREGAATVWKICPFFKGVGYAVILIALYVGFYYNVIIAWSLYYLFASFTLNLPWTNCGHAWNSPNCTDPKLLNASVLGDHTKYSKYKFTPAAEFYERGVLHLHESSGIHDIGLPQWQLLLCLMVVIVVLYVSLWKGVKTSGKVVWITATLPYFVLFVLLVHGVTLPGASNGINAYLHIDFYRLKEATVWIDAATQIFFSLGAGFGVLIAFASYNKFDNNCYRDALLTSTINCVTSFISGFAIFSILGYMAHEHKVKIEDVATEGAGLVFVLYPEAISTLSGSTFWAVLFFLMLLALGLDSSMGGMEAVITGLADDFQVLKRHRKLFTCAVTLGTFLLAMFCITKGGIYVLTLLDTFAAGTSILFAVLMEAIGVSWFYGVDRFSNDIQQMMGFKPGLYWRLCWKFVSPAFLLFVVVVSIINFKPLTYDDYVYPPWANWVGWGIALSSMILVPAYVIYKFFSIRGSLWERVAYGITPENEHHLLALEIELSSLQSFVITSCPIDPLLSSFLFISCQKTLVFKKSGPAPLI
The target of assay [6] is Sodium-dependent dopamine transporter (Rattus norvegicus) (UniProt P23977). The experiment in a line: Selectivity ratio for [3H]-DA uptake inhibition to DAT binding. Format: functional.
Chain of Sodium-dependent dopamine transporter (Rattus norvegicus) (P23977 whole entry): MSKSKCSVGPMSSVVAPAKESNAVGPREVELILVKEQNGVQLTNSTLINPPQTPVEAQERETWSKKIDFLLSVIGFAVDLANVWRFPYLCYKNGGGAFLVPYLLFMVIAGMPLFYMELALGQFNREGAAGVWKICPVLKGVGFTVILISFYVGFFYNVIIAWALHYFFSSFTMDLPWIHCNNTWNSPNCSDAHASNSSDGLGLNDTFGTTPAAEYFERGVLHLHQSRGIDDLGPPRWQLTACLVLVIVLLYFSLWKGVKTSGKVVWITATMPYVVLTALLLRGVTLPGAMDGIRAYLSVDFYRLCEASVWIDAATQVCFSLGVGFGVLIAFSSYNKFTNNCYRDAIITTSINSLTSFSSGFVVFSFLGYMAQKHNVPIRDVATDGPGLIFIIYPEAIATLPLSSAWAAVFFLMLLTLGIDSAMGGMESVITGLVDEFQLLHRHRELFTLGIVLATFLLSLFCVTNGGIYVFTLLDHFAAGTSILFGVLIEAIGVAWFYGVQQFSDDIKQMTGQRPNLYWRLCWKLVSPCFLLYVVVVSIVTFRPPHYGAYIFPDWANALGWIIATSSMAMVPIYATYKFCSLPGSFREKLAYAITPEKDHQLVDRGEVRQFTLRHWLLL

T1 sequence (P23977 whole entry): as above
Chain of Sodium-dependent serotonin transporter (Rattus norvegicus) (P31652 whole entry): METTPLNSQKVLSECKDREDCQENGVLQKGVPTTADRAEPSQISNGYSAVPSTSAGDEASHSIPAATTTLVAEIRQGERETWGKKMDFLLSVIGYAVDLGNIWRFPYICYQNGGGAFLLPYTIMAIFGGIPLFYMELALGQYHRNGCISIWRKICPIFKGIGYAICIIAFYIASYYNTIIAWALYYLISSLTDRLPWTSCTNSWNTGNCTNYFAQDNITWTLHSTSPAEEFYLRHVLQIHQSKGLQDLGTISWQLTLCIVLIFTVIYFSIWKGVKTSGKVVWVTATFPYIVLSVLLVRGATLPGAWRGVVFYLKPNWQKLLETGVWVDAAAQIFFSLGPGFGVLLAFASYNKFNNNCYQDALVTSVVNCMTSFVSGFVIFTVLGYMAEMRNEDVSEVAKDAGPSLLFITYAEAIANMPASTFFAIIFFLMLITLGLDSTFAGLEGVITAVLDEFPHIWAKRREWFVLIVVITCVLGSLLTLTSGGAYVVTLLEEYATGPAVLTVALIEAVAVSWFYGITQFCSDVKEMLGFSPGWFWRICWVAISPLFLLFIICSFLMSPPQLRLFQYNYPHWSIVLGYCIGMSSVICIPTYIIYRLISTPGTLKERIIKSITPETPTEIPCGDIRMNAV

Turning to `CN1[C@@H]2CC[C@H]1C[C@@H](OC(c1ccccc1)c1ccccc1Cl)C2` (some centres not stated), the IC50 – broadly, the concentration at which inhibition is half-maximal – in assay [1] turned out to be 997 nM. In addition, the Ki (in general, the dissociation constant of the complex between target and ligand, obtained from inhibition or displacement) in assay [2] was 228 nM; in assay [3], 0.41 nM. The I in assay [4] is 55.4%; in assay [5] it was 76.1%. Moreover, the Selectivity ratio in assay [6] was determined as 4.4.

For `CN1[C@@H]2CC[C@H]1C[C@@H](OC(c1ccccc1)c1ccccc1N)C2` (some centres not stated) [AMINOBENZTROPINE], the IC50 in assay [1] is 373 nM. Moreover, the Ki was determined as 1840 nM in assay [2] and 1.12 nM in assay [3]. Besides, the I in assay [4] came out at 16%; in assay [5], 14%. The Selectivity ratio in assay [6] worked out at 0.2.

As for `CN1[C@@H]2CC[C@H]1C[C@@H](OC(c1ccccc1)c1ccccc1F)C2` (some centres not stated), in assay [1], half-maximal inhibition (IC50) required 140 nM. Besides, the Ki in assay [2] is 50 nM; in assay [3] it was 0.43 nM. The I in assay [4] is 22.3%; in assay [5] it was 17.8%. The Selectivity ratio in assay [6] is 2.8.

In the case of `CN1[C@@H]2CC[C@H]1C[C@@H](OC(c1ccccc1)c1cccc(F)c1)C2` (some centres not stated), the IC50 in assay [1] stood at 250 nM. Also, the Ki in assay [2] was 68.5 nM; in assay [3], 0.6 nM. The I in assay [4] came out at 42.2%; in assay [5], 82.4%. In addition, the Selectivity ratio in assay [6] was determined as 3.7.

On to `CN1[C@@H]2CC[C@H]1C[C@@H](OC(c1ccccc1)c1cccc(C(F)(F)F)c1)C2` (some centres not stated), for which half-maximal inhibition in assay [1] (IC50) was put at 457 nM. In addition, the Ki in assay [2] was determined as 187 nM; in assay [3], 2.52 nM. Besides, the I in assay [4] was 59.8%; in assay [5], 78.5%. Also, the Selectivity ratio in assay [6] turned out to be 2.4.

`Cc1ccccc1C(O[C@H]1C[C@H]2CC[C@@H](C1)N2C)c1ccccc1` (some centres not stated) showed an IC50 in assay [1] of 1200 nM. The Ki was 309 nM in assay [2] and 0.5 nM in assay [3]. Besides, the figures for the I in assay [4] and in assay [5] were 35.7% and 66.5%, respectively. Moreover, the Selectivity ratio in assay [6] stood at 3.9.

Regarding `CN1C2CCC1CC(OC(c1ccccc1)c1ccc(Cl)cc1)C2` (configuration not stated), in assay [3], the Ki came out at 1.48 nM. Also, the figures for the I in assay [4] and in assay [5] were 34% and 32%, respectively. Also, the Selectivity ratio in assay [6] turned out to be 3.8.

As to `CN1[C@@H]2CC[C@H]1C[C@@H](OC(c1ccccc1)c1cccc(Cl)c1)C2` (some centres not stated), it took 228 nM to reach half-maximal inhibition in assay [1] (IC50). Besides, the figures for the Ki in assay [2] and in assay [3] were 21.6 nM and 0.98 nM, respectively. Also, the I stood at 24.5% in assay [4] and 74.7% in assay [5]. Also, the Selectivity ratio in assay [6] turned out to be 10.6.

`CN1[C@@H]2CC[C@H]1C[C@@H](OC(c1cccc(F)c1)c1cccc(F)c1)C2` came in with an IC50 in assay [1] of 407 nM. In addition, the values for the Ki in assay [2] and in assay [3] were 47.4 nM and 0.85 nM, respectively. In addition, the results for the I in assay [4] and in assay [5] were 72.6% and 75.6%, respectively. Moreover, in assay [6], the Selectivity ratio is 8.6.
